Assay results taken from article PMC9472799 (Biomacromolecules, 2022).

Experiments:
Assay type in all cases: biochemical
sickle hemoglobin (HbS) [1] = target: T1, sickle hemoglobin (HbS) (Homo sapiens, UniProt P68871+P69905, P68871:E7V); experiment: NMR binding
Summary of the method: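 HbS labelled at cysteine thiols with rhodamine red (donor) or Cy5 (acceptor) after TCEP reduction; free dye dialysed away. Donor and acceptor HbS mixed 1:5 at 25 μM. Incubated 2 h at room temperature with test compound at seven concentrations (0.1–1000 μM) or DMSO. Vacuum argon degassed 10 min to deoxygenate. Donor fluorescence lifetime read; FRET efficiency E = 1 − τDA/τD.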

sickle hemoglobin (HbS) [2] = target: T1, sickle hemoglobin (HbS); experiment: FLT-FRET dose response and DLS
sickle hemoglobin (HbS) [3] = target: T1, sickle hemoglobin (HbS); experiment: DLS oligomer size and FLT-FRET with purified deoxy-HbS

Compound: CN1C(=O)CCS(=O)(=O)C1c1ccc(Cl)cc1 (stereo not drawn) [chlormezanone]
- IC50 (sickle hemoglobin (HbS) [1]): > 100 µM

Compound: COc1ccc(-c2ccc(=N)n(CCCC(=O)O)n2)cc1 [gabazine]
- FLT-FRET dose response and DLS (100 μM) with purified deoxy-HbS (sickle hemoglobin (HbS) [2]): all three compounds significantly decreased the oligomer size relative to control (and to the same extent as voxelotor)

Compound: CC(C)n1nccc1-c1ncccc1COc1cccc(O)c1C=O [voxelotor]
- DLS oligomer size and FLT-FRET with purified deoxy-HbS (sickle hemoglobin (HbS) [3]): voxelotor (a compound that increases hemoglobin oxygen binding affinity), which dramatically reduced the mean oligomer size (Figure 1A)
